Calls of active or inactive are those of the source. No cut-off for these calls is given here.
Legend:
[1] = molecular target: Histone deacetylase 1 (Homo sapiens, UniProt Q13547); experiment: Inhibition of human recombinant HDAC1
Method in brief: (§1)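 Recombinant HDAC isoforms incubated with acetyl-lysine tripeptide–AMC substrate (mimics histone H4 K12), or trifluoroacetyl-lysine-AMC for class IIa enzymes, each substrate at its Km; trypsin cleavage of deacetylated product releases fluorescent AMC. IC50 from two experiments in duplicate, mean ± SD.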

[2] = molecular target: Histone deacetylase 2 (Homo sapiens, UniProt Q92769); experiment: Inhibition of human recombinant HDAC2; method in brief: as §1
Sequence of Histone deacetylase 2 (Q92769 whole entry): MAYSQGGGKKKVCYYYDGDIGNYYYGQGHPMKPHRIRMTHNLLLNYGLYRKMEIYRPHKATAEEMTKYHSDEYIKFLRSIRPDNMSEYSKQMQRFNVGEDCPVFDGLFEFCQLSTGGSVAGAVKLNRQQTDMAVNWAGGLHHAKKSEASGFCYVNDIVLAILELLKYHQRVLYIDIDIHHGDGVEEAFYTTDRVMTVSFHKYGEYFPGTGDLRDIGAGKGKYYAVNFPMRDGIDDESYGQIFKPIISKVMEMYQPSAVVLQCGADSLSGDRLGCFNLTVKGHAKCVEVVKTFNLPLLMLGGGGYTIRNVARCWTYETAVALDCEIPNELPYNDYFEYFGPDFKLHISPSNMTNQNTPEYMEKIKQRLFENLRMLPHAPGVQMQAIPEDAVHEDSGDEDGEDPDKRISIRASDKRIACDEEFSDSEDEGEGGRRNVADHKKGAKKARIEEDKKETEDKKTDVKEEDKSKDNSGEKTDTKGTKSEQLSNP

[3] = molecular target: Histone deacetylase 3 (Homo sapiens, UniProt O15379); experiment: Inhibition of human recombinant HDAC3; method in brief: as §1
Sequence of Histone deacetylase 3 (O15379 whole entry): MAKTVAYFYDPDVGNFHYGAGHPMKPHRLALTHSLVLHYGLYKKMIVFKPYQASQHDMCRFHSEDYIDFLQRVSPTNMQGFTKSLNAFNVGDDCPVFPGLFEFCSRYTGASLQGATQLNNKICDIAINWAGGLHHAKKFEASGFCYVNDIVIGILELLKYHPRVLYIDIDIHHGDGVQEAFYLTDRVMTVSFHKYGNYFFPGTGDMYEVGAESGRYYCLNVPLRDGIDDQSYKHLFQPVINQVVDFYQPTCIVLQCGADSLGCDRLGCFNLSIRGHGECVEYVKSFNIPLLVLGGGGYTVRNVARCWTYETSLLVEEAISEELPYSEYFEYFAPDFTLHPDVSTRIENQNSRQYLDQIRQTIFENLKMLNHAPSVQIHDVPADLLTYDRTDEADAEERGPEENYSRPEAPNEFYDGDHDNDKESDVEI

[4] = molecular target: T1, Histone deacetylase 8 (Homo sapiens, UniProt Q9BY41); experiment: Inhibition of human recombinant HDAC8; method in brief: as §1
T1 sequence (Q9BY41 whole entry): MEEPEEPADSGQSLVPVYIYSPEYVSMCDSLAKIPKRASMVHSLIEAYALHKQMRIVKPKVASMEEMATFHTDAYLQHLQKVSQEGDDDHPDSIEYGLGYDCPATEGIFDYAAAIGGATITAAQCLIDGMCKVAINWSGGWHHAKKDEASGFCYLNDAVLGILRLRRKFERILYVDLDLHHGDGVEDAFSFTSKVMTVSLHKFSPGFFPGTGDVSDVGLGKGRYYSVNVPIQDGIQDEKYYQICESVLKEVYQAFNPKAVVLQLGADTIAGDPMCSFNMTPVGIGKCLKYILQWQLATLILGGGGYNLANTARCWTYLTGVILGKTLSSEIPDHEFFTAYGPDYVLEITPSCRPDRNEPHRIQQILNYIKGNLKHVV

[5] = molecular target: Histone deacetylase 4 (Homo sapiens, UniProt P56524); experiment: Inhibition of human recombinant HDAC4; method in brief: as §1
Sequence of Histone deacetylase 4 (P56524 whole entry): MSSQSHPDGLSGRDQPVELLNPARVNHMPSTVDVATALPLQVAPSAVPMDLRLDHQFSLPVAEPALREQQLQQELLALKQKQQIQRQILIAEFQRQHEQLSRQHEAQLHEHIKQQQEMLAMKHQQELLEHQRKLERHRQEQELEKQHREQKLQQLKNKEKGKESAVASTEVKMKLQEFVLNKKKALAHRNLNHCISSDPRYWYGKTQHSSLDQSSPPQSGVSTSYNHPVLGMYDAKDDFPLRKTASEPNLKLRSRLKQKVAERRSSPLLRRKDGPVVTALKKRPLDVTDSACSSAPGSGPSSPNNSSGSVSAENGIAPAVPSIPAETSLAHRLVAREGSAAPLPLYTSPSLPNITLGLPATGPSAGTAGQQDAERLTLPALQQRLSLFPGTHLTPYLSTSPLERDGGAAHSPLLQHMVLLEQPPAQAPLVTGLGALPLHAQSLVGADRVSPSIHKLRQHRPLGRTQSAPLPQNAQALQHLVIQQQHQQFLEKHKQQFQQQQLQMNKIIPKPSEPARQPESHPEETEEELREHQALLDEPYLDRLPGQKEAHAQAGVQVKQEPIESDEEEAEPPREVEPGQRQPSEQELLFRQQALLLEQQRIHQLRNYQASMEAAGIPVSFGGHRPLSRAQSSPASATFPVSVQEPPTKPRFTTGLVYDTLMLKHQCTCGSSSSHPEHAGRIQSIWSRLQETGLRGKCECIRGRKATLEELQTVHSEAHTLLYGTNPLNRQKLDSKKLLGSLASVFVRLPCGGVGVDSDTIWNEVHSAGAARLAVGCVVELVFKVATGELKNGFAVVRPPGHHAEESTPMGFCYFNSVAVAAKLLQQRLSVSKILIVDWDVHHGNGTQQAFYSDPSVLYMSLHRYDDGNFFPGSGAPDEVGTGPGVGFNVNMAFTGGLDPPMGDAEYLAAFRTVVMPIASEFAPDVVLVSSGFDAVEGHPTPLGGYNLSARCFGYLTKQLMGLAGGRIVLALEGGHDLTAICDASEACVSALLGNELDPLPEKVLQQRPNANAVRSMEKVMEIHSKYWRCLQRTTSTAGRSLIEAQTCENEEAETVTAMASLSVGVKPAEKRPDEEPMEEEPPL

[6] = molecular target: Histone deacetylase 5 (Homo sapiens, UniProt Q9UQL6); experiment: Inhibition of human recombinant HDAC5; method in brief: as §1
Sequence of Histone deacetylase 5 (Q9UQL6 whole entry): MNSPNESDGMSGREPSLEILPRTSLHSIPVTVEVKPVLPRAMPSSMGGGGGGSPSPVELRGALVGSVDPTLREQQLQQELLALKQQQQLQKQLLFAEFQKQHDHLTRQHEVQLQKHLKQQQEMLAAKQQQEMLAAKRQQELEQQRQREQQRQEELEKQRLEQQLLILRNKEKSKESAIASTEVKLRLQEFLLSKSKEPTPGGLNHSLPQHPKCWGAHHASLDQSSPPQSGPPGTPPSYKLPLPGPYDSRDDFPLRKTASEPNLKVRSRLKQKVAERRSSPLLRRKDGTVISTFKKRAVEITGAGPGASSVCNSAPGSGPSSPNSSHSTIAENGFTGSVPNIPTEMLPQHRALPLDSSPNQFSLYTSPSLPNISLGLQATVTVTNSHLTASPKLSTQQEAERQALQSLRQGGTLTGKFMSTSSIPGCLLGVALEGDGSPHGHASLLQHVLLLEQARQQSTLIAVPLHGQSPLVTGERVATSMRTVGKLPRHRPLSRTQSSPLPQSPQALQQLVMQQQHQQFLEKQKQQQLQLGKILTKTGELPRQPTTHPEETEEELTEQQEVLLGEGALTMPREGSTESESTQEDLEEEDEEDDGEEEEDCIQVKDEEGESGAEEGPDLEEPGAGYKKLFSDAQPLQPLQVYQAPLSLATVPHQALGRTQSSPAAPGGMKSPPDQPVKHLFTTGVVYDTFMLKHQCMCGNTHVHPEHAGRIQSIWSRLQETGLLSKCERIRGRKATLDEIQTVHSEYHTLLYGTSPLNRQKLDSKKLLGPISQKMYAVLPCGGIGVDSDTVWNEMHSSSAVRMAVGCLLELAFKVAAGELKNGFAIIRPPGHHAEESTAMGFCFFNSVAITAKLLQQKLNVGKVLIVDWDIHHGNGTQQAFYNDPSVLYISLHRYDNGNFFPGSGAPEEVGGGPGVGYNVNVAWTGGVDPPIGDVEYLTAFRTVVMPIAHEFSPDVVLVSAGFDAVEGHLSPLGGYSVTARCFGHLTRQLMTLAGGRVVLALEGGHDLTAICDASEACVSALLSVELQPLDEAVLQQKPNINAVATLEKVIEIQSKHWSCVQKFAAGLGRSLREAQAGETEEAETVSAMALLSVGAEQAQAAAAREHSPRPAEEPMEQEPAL

[7] = molecular target: Histone deacetylase 9 (Homo sapiens, UniProt Q9UKV0); experiment: Inhibition of human recombinant HDAC9; method in brief: as §1
Sequence of Histone deacetylase 9 (Q9UKV0 whole entry): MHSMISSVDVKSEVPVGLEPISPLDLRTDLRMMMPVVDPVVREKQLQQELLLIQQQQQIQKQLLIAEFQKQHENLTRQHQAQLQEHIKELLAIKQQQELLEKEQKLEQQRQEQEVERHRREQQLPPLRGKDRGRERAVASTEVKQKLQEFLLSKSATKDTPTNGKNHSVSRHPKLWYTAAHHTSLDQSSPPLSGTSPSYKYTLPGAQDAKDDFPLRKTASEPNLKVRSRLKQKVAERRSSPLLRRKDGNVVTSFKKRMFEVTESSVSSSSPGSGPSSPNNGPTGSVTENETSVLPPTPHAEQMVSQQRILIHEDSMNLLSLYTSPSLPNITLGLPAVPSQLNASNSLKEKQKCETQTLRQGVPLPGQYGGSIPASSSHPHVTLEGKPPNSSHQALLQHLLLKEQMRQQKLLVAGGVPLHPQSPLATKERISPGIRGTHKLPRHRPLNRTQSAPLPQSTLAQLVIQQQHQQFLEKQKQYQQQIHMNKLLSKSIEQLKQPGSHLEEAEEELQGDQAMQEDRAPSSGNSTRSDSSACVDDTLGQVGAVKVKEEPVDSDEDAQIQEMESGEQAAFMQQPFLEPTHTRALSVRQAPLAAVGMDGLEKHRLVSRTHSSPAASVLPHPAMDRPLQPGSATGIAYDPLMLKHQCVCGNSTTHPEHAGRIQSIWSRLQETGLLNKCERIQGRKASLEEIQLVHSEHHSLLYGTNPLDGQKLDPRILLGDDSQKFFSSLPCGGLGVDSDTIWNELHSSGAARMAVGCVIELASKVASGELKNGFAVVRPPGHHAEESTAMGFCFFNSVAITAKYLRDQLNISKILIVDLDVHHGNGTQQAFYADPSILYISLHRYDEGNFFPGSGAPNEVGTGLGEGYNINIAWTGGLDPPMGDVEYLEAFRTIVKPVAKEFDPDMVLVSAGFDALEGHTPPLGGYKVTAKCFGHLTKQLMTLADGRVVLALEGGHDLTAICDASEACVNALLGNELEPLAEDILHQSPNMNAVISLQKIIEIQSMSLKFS

[8] = molecular target: T2, Protein deacetylase HDAC6 (Homo sapiens, UniProt Q9UBN7); experiment: Inhibition of human recombinant HDAC6; method in brief: as §1
T2 sequence (Q9UBN7 whole entry): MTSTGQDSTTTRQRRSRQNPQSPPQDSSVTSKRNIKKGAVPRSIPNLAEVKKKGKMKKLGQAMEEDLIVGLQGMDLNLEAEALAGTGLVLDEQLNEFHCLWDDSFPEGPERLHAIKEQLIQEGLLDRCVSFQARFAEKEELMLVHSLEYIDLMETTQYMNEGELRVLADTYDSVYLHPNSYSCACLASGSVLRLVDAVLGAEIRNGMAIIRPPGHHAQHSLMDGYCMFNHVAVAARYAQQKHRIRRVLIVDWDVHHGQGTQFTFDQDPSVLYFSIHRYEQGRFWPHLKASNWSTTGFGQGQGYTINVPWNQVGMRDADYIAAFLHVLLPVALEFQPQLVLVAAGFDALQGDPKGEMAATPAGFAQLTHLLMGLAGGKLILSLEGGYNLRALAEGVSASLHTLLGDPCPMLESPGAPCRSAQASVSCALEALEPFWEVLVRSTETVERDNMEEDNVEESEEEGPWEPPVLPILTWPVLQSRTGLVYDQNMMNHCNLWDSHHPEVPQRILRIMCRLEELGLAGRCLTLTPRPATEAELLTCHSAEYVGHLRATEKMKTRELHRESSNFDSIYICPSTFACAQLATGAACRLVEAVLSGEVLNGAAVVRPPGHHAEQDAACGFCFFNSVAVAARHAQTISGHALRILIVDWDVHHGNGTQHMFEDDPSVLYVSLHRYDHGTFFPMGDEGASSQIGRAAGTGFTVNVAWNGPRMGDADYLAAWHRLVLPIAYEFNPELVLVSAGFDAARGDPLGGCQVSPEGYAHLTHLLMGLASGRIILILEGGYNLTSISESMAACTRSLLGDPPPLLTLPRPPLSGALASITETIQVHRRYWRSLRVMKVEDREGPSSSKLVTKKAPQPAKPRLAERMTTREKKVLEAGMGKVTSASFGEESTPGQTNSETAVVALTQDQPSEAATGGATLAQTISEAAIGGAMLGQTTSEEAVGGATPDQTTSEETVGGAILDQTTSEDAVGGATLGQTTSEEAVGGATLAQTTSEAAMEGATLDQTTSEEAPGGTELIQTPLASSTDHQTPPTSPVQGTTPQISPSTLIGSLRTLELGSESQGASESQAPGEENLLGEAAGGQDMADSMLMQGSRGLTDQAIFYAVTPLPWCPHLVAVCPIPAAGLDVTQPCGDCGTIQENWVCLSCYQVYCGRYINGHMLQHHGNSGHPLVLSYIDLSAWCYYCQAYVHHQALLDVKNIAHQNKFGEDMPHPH

[9] = molecular target: T3, Protein deacetylase HDAC6 (Homo sapiens) (UniProt Q9UBN7); experiment: Inhibition of HDAC6 in human HeLa cells assessed as acetylation of tubulin after 24 hrs by immunofluorescence assay; type: cell-based
T3 sequence (whole entry): T2 sequence (Q9UBN7 whole entry)
Method in brief: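 HeLa cells treated 24 h at the indicated doses; tubulin acetylation quantified by immunofluorescence.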

[10] = species on record: Xenopus laevis; experiment: Induction of developmental deffects in frog embryos assessed as loss of anterior structures at 2 mM after 18 hrs; type: organism-based; details: in vivo, 2000 µM
Method in brief: (§2)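 Xenopus laevis embryos exposed in the whole-organism development assay at 2 mM and scored morphologically for loss of anterior structures, shortened anterior–posterior axis, and heart looping and pigment defects; compared with untreated embryos.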

[11] = species on record: Xenopus laevis; experiment: Induction of developmental deffects in frog embryos assessed as shortening of anterior-posterior axis at 2 mM after 18 hrs; type: organism-based; details: in vivo, 2000 µM; method in brief: as §2
[12] = species on record: Xenopus laevis; experiment: Induction of developmental deffects in frog embryos assessed as heart looping and pigment deffects at 2 mM after 18 hrs; type: organism-based; details: in vivo, 2000 µM; method in brief: as §2
[13] = species on record: Xenopus laevis; experiment: Induction of tubulin acetylation in frog embryos at 2 mM after 18 hrs Western blotting
Method in brief: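 Frog embryos treated from stage 18 (end of neurulation) through tailbud stages (32) for 18 h at the indicated concentrations; acetylated tubulin detected by Western blot.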

[14] = species on record: Xenopus laevis; experiment: Induction of histone H3 acetylation in frog embryos at 2 mM after 2 hrs Western blotting
Method in brief: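 Frog embryos treated from completion of neurulation (stage 18) into tailbud stages for 2 h at the indicated concentrations; histone acetylation read by Western blot.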

[15] = molecular target: T4, Protein deacetylase HDAC6 (Mus musculus) (UniProt Q9Z2V5); experiment: Inhibition of HDAC6 in mouse primary forebrain neurons assessed as acetylation of tubulin at 92.5 uM after 24 hrs by immunofluorescence assay
T4 sequence (whole entry): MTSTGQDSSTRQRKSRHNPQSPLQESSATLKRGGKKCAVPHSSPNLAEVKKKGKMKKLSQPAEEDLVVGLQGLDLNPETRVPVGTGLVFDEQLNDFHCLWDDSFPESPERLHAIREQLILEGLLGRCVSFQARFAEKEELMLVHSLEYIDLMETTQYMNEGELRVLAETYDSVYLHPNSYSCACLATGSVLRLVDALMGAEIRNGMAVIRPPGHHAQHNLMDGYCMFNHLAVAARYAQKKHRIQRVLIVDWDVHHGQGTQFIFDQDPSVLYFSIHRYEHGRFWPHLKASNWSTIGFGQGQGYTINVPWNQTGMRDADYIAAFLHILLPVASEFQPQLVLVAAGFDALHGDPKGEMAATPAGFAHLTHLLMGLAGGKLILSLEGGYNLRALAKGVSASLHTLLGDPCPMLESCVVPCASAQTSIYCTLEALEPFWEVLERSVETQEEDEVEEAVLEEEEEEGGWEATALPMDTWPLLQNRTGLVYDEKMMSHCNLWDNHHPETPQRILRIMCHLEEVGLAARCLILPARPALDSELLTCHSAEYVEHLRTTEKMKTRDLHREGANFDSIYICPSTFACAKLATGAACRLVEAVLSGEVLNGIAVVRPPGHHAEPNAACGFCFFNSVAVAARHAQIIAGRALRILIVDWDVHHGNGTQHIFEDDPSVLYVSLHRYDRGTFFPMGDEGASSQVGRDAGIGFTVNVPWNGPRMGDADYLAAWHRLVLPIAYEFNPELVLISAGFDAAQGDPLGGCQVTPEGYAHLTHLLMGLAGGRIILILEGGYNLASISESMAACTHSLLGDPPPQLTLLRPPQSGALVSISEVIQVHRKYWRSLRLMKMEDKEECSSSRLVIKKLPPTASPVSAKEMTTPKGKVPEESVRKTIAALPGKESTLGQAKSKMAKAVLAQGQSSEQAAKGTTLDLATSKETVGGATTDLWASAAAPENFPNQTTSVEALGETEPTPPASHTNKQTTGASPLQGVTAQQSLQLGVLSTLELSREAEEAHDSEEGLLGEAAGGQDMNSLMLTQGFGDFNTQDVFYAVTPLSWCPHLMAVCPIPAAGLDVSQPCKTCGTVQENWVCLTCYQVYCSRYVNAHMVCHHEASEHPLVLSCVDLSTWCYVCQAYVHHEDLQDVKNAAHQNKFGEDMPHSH
Method in brief: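 Primary mouse forebrain cultures treated 24 h at a single concentration; tubulin acetylation measured by immunofluorescence.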

[16] = species on record: Mus musculus; experiment: Inhibition of HDAC in mouse primary forebrain neurons assessed as acetylation of histone H3 lysine 9 at 92.5 uM after 24 hrs by immunofluorescence assay
[17] = molecular target: T5, Histone deacetylase 7 (Homo sapiens, UniProt Q8WUI4); experiment: Inhibition of human recombinant HDAC7
T5 sequence (Q8WUI4 whole entry): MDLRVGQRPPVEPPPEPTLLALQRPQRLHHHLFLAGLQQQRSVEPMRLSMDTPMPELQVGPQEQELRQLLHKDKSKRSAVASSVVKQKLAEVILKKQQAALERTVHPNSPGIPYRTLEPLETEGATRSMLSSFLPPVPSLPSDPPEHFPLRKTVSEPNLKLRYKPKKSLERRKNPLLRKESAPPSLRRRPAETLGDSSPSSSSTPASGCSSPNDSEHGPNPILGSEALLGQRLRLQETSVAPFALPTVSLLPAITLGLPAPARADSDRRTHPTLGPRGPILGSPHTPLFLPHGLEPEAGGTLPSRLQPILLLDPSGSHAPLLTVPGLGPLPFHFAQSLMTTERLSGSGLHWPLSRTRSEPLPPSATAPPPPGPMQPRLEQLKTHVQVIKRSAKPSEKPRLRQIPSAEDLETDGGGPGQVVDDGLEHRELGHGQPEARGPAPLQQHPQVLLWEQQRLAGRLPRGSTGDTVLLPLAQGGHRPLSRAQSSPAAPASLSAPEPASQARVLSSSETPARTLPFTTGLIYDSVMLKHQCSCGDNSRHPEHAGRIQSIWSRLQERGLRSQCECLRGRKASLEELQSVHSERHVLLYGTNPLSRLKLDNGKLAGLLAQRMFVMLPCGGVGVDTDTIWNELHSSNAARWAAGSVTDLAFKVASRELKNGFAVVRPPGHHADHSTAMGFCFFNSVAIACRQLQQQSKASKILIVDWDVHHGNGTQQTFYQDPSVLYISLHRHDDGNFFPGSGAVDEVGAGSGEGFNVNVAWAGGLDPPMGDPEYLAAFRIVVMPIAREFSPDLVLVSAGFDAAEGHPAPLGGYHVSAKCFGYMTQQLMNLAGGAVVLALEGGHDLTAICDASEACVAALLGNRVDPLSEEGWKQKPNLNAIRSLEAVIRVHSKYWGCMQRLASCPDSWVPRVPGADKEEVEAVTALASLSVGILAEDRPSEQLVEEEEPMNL

Sequence of Histone deacetylase 1 (Q13547 whole entry, canonical isoform): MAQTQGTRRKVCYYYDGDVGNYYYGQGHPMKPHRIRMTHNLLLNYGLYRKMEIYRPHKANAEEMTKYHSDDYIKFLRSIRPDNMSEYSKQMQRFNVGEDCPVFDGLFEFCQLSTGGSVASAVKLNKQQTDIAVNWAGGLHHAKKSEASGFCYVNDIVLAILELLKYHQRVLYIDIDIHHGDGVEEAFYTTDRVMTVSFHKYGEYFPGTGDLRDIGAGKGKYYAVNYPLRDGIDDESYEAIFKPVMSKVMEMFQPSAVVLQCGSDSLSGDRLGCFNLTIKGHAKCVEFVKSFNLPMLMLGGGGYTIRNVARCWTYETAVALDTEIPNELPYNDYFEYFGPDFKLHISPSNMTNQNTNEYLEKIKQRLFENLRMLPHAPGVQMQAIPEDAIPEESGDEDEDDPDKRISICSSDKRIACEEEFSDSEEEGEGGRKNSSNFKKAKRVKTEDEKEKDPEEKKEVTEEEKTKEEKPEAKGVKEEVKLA

## CCCC(CCC)C(=O)NO [VALPROPYLHYDROXAMIC ACID]
[1]
  IC50: 560 µM
[2]
  IC50: 680 µM
[3]
  IC50: 340 µM
[4]
  IC50: 39 µM
[5]
  IC50: 170 µM
[6]
  IC50: 37 µM
[7]
  IC50: 91 µM
[8]
  IC50: 16 µM
[9]
  inhibition: Active
[10]
  Activity: Non-toxic
[11]
  Activity: Non-toxic
[12]
  Activity: Non-toxic
[13]
  Activity: Active
[14]
  Activity: inactive
[15]
  inhibition: Active
[16]
  inhibition: inactive

## CCCC(CCC)C(=O)O [VALPROIC ACID]
[1]
  IC50: 39 µM
[5]
  IC50: > 2000 µM
[6]
  IC50: > 2000 µM
[17]
  IC50: > 2000 µM
[7]
  IC50: > 2000 µM
[8]
  IC50: > 2000 µM
[9]
  inhibition: inactive
[10]
  Activity: Toxic
[11]
  Activity: Toxic
[12]
  Activity: Toxic
[16]
  inhibition: inactive

## O=C(CCCc1ccccc1)NO [PHENYLBUTYRYLHYDROXAMIC ACID]
[2]
  IC50: 0.6 µM
[4]
  IC50: 4 µM
[5]
  IC50: 140 µM
[6]
  IC50: 25 µM
[7]
  IC50: 430 µM
[8]
  IC50: 0.5 µM
[9]
  inhibition: Active
[16]
  inhibition: Active

## CCCC(=O)NO [BUTYRYLHYDROXAMIC ACID]
[1]
  IC50: 7 µM
[2]
  IC50: 9 µM
[3]
  IC50: 10 µM
[4]
  IC50: 26 µM
[5]
  IC50: > 2000 µM
[6]
  IC50: 360 µM
[17]
  IC50: > 1000 µM
[7]
  IC50: > 2000 µM
[8]
  IC50: 2 µM
[9]
  inhibition: Active
[16]
  inhibition: Active

## CCCC(=O)O [BUTYRIC ACID]
[1]
  IC50: 16 µM
[2]
  IC50: 12 µM
[3]
  IC50: 9 µM
[4]
  IC50: 15 µM
[5]
  IC50: > 2000 µM
[6]
  IC50: > 2000 µM
[17]
  IC50: > 2000 µM
[7]
  IC50: > 2000 µM
[8]
  IC50: > 2000 µM
[9]
  inhibition: inactive
[16]
  inhibition: inactive

## O=C(O)CCCc1ccccc1
[4]
  IC50: 93 µM
[5]
  IC50: > 2000 µM
[6]
  IC50: > 2000 µM
[17]
  IC50: > 2000 µM
[7]
  IC50: > 2000 µM
[9]
  inhibition: inactive
[15]
  inhibition: Active
[16]
  inhibition: inactive
